Substitutions are numbered along the chain they refer to. Where “and” joins values, the source holds several entries; their conditions need not be identical. Identical values can stand only once.
How the values were obtained:
Assay type in all cases: biochemical
mUCP3 = molecular target: T1, mUCP3 (Mus musculus, UniProt P56501); conditions: 15 mol% AA
T1 sequence (P56501 1-308): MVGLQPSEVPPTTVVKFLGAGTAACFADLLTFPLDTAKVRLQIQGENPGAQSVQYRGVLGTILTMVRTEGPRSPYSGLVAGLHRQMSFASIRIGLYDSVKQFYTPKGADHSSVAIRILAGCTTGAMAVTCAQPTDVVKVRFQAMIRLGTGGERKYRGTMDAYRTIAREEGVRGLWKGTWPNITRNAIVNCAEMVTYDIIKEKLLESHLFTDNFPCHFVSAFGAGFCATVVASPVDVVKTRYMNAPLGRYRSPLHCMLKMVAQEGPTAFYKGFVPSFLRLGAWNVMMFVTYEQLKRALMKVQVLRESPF
Summary of the method: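 Recombinant mouse protein reconstituted into DOPC/DOPE/CL (45:45:10) liposomes. Bilayers formed at 1.5 mg/ml lipid, 6 μg protein/mg lipid, AA 10 or 15 mol%. Run in 50 mM Na₂SO₄/10 mM MES/10 mM Tris/0.6 mM EGTA, pH 7.35, 32°C. I/V recorded −50 to +50 mV, including with 2 mM ATP. G from linear fit at 0 mV gives relative conductance. IC50 and maximum inhibition come from a four-parameter logistic fit. AA-dependence tested at 1 mM ATP, 2 mM ADP, 5 mM AMP. Mean ± SD, ≥3 experiments.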

mUCP1 = molecular target: T2, mUCP1 (Mus musculus, UniProt P12242); conditions: 15 mol% AA, curve fitting
T2 sequence (P12242 1-307): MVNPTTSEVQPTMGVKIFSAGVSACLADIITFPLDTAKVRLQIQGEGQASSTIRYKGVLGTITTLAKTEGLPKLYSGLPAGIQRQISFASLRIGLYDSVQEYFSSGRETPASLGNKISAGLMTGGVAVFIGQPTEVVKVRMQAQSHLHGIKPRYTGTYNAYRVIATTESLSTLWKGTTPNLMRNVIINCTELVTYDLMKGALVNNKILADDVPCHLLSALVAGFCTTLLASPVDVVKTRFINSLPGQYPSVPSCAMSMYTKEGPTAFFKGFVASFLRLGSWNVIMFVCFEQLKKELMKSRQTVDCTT
Summary of the method: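 Inclusion-body mouse protein reconstituted into DOPC/DOPE/CL (45:45:10) proteoliposomes. Planar bilayers made at 1.5 mg/ml lipid, AA 10 or 15 mol% in the lipid solution, sulfate/MES/Tris/EGTA buffer pH 7.35, 32°C. I/V swept −50 to +50 mV; G at zero voltage from linear fit, normalised to AA-only and UCP+AA membranes. Titrations of nucleotides or phosphate fitted by four-parameter logistic for IC50 and maximum inhibition. AA comparison used 1 mM ATP, 2 mM ADP, 2 mM AMP. Mean ± SD, ≥3 experiments.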

mUCP3 R278L = molecular target: T3, mUCP3 R278L (Mus musculus, UniProt P56501, R278L); experiment: Relative conductance of UCP3 mutant in planar bilayer membranes; conditions: 3 mM ammonium-phosphate-dibasic; 15 mol% AA
T3 sequence (P56501 1-308 R278L): T1 sequence (P56501 1-308) with R278L

mUCP3 R184T = molecular target: T4, mUCP3 R184T (Mus musculus, UniProt P56501, R184T); experiment: as above; conditions: 3 mM ammonium-phosphate-dibasic; 15 mol% AA
T4 sequence (P56501 1-308 R184T): T1 sequence (P56501 1-308) with R184T

mUCP3R84Q = molecular target: T5, mUCP3R84Q (Mus musculus, UniProt P56501, R84Q); experiment: Relative conductance of UCP3 mutant in planar bilayer membranes; conditions: 3 mM ammonium-phosphate-dibasic; 15 mol% AA
T5 sequence (P56501 1-308 R84Q): T1 sequence (P56501 1-308) with R84Q
Summary of the method: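 Arginine point mutants made by site-directed mutagenesis, expressed in E. coli Rosetta and reconstituted like wild type. Planar DOPC/DOPE/CL (45:45:10) bilayers carried 15 mol% AA; buffer pH 7.35, 32°C. Relative conductance compared with wild type after nucleotide addition: UCP1 mutants 5 mM ATP, ADP or AMP; UCP3 mutant 2 mM ATP, 4 mM ADP or 8 mM AMP. Mean ± SD, ≥3 experiments.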

In the case of `O=P(O)(O)O` [Pi, inorganic phosphate], the “maximum inhibition of mUCP3 by Pi” value (mUCP3; curve fitting) is reported as ~ 60%, the “extent of inhibition at high inhibitor concentration” value (mUCP3; DOPC/DOPE/CL membranes, pH 7.35, 32°C) is reported as “only partial inhibition” and the IC50 (mUCP3; read-out: IC50 of Pi inhibition, curve fitting) is reported as ~1000 µM and 1000 µM. For the same compound, the “IC50 of mUCP1 inhibition by Pi compared with mUCP3” value (mUCP1) was “similar”, the “maximum inhibition of mUCP1 by Pi compared with mUCP3” value (mUCP1) was “similar” and the “effect of mutation on inhibition by phosphate” value (mUCP3 R278L) was “none of the arginine mutations had any effect”. For the same compound, the “effect of mutation on inhibition by phosphate” value (mUCP3 R184T) was “none of the arginine mutations had any effect” and the “effect of mutation on inhibition by phosphate” value (mUCP3R84Q) was “none of the arginine mutations had any effect”.

Reference: paper PMC6118327 (Biochimica et biophysica acta. Biomembranes, 2017)
